Columns and labels:
PA-1 = test: Cytotoxicity against human PA1 cells after 72 hrs by MTT assay; format: functional, cell-based
Procedure, shortened: (§1)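 Seeded at 5000–10000 cells/well, incubated at 37 °C in CO2 with compounds at a range of concentrations, controls included, in triplicate wells. After 72 h, MTT solution (5 mg/mL) added; absorbance read at 540 nm. % cytotoxicity = 100 × [1 − (X/R1)] versus control absorbance; IC50 by nonlinear regression. Values are means of at least two independent experiments, three determinations each.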

MCF7 = test: Cytotoxicity against human MCF7 cells after 72 hrs by MTT assay; format: functional, cell-based; procedure, shortened: as §1
[1] = Cytotoxicity against mouse NIH/3T3 cells after 72 hrs by MTT assay; format: cell-based, NIH3T3; procedure, shortened: as §1
MIA PaCa-2 = test: Cytotoxicity against human MIAPaCa2 cells after 72 hrs by MTT assay; format: functional, cell-based; procedure, shortened: as §1
K562 = test: Cytotoxicity against human K562 cells after 72 hrs by MTT assay; format: functional, cell-based; procedure, shortened: as §1
A549 = test: Cytotoxicity against human […] cells after 72 hrs by MTT assay; format: functional, cell-based; procedure, shortened: as §1
KB = test: Cytotoxicity against human KB cells after 72 hrs by MTT assay; format: functional, cell-based; procedure, shortened: as §1
DU-145 = test: Cytotoxicity against human DU145 cells after 72 hrs by MTT assay; format: functional, cell-based; procedure, shortened: as §1
SW-620 = test: Cytotoxicity against human SW620 cells after 72 hrs by MTT assay; format: functional, cell-based; procedure, shortened: as §1
[2] = Homo sapiens, MCF7, 72 h, read-out: IC50
[3] = Mus musculus, NIH3T3, 72 h, read-out: IC50
[4] = Homo sapiens, A549, 72 h, read-out: IC50
[5] = Homo sapiens, DU-145, 72 h, read-out: IC50
[6] = Homo sapiens, PA-1, 72 h, read-out: IC50
[7] = Homo sapiens, MIA PaCa-2, 72 h, read-out: IC50
[8] = Homo sapiens, K562, 72 h, read-out: IC50
[9] = Homo sapiens, SW-620, 72 h, read-out: IC50

Compound	IC50 (PA-1; pa-1)	IC50 (KB; Homo sapiens, KB, 72 h) [nM]	IC50 (SW-620; sw-620)	IC50 (MCF7; [2]) [µM]	IC50 [1, 3] [µM]	IC50 (A549; [4]) [µM]	IC50 (DU-145; [5]) [µM]	IC50 (PA-1; [6]) [nM]	IC50 (MIA PaCa-2; [7]) [µM]	IC50 (K562; [8]) [µM]	IC50 (SW-620; [9]) [µM]	other results
CCCNc1nc(NCCC)nc(N2[C@@H](c3ccc(C)cc3)c3[nH]c4ccccc4c3C[C@@H]2C(=O)OC)n1 (racemic)	Not Active	665	Not Active									IC50 (MCF7; mcf7): Not Active; IC50 ([1]; nih3t3): Not Active; IC50 (MIA PaCa-2; mia paca-2): Not Active; IC50 (K562; k562): Not Active; IC50 (A549; a549): Not Active; IC50 (DU-145; du-145): Not Active
CCN1CCN(c2nc(N3CCN(CC)CC3)nc(N3[C@H](c4ccc(OC)cc4)c4[nH]c5ccccc5c4C[C@H]3C(=O)OC)n2)CC1	Not Active	1220	Not Active	1.34	1.86	1.61	1.67					
COC(=O)[C@H]1Cc2c([nH]c3ccccc23)[C@@H](c2ccc(OC)cc2)N1c1nc(N2CCN(C)CC2)nc(N2CCN(C)CC2)n1		1820		12.3	5.28	11.5	2.45	3340	5.26	4.48	3.27	
COC(=O)[C@@H]1Cc2c([nH]c3ccccc23)[C@H](c2ccc(OC)cc2)N1c1nc(N2CCN(C)CC2)nc(N2CCN(C)CC2)n1 (racemic)				6.06	2.33		5.35	2720		7.13		IC50 (MIA PaCa-2; mia paca-2, read-out: IC50): 7.37 µM; IC50 (A549; a549, read-out: IC50): 6.3 µM; IC50 (KB; kb): 1460 nM; IC50 (SW-620; sw-620, read-out: IC50): 3.32 µM
CCCN1CCN(c2nc(N3CCN(CCC)CC3)nc(N3[C@H](c4ccc(OC)cc4)c4[nH]c5ccccc5c4C[C@H]3C(=O)OC)n2)CC1	Not Active	3540	Not Active	2.07	2.24	1.67	7.11					
COC(=O)[C@@H]1Cc2c([nH]c3ccccc23)[C@H](c2ccc(C(C)C)cc2)N1c1nc(N2CCN(C)CC2)nc(N2CCN(C)CC2)n1		6880		5.93	1.17	1.76	2.87	270	1.81	6.43	1.93	
COC(=O)[C@@H]1Cc2c([nH]c3ccccc23)[C@H](c2cc(OC)c(OC)c(OC)c2)N1c1nc(N2CCN(C)CC2)nc(N2CCN(C)CC2)n1 (racemic)		17900		5.96	6.71		5.22	5320				
COC(=O)[C@@H]1Cc2c([nH]c3ccccc23)[C@@H](c2ccc(C)cc2)N1c1nc(N2CCN(C)CC2)nc(N2CCN(C)CC2)n1 (racemic)	Not Active	106	Not Active									IC50 (MCF7; mcf7): Not Active; IC50 ([1]; nih3t3): Not Active; IC50 (MIA PaCa-2; mia paca-2): Not Active; IC50 (K562; k562): Not Active; IC50 (A549; a549): Not Active; IC50 (DU-145; du-145): Not Active
COC(=O)[C@H]1Cc2c([nH]c3ccccc23)[C@@H](c2ccccc2)N1c1nc(N2CCN(C)CC2)nc(N2CCN(C)CC2)n1		1830		8.28	11.4	8.62	7.76	1790	5.88	6.45	3.24	
COC(=O)[C@H]1Cc2c([nH]c3ccccc23)[C@H](c2ccccc2)N1c1nc(N2CCN(C)CC2)nc(N2CCN(C)CC2)n1		1980		6.21	6		2.81	1930	6.11	5.34	2.84	
